Data: ChEMBL document CHEMBL4052596, “Dioncophyllines C2, D2, and F and Related Naphthylisoquinoline Alkaloids from the Congolese Liana Ancistrocladus ileboensis with Potent Activities against Plasmodium falciparum and against Multiple Myeloma and Leukemia Cell Lines” (J Nat Prod, 2017)

Columns and labels:
[1] = tested on: Trypanosoma brucei rhodesiense; assay: Antiprotozoal activity against patient derived Trypanosoma brucei rhodesiense STIB 900 bloodstream form after 72 hrs by Alamar Blue assay; assay type: functional; settings: STIB 900, 72 h
Outline: (§1)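 In vitro tests against P. falciparum NF54, T. cruzi, T. b. rhodesiense and L. donovani, with cytotoxicity on rat skeletal myoblast L6 host cells.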

Plasmodium falciparum [2] = assay: Antiprotozoal activity against erythrocytic stage of Plasmodium falciparum NF54 after 48 hrs by [3H]- hypoxanthine incorporation assay; assay type: functional; outline: as §1
Trypanosoma cruzi = assay: Antiprotozoal activity against trypomastigote stage of Trypanosoma cruzi Tulahuen C2C4 infected in rat L6 cells using preincubated for 96 hrs by CPRG/Nonidet-based inverted microscopy; assay type: functional, cell-based; outline: as §1
L6 = assay: Cytotoxicity against rat L6 cells after 72 hrs by Alamar Blue assay; assay type: cell-based; settings: L6, 72 h; outline: as §1
Leishmania donovani = assay: Antiprotozoal activity against amastigote form of Leishmania donovani MHOM/ET/67/L82 after 72 hrs by Alamar Blue assay; assay type: functional; settings: MHOM/ET/67/L82, 72 h; outline: as §1
[3] = Induction of apoptosis in human INA-6 cells after 3 days by V-FITC/ propidium iodide staining-based flow cytometric analysis; assay type: functional, cell-based
Outline: (§2)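 INA-6 multiple myeloma cells, or mononuclear cells from the peripheral blood of healthy donors, exposed to a range of concentrations for 3 d, with melphalan as reference. Cells stained 10 min with annexin V-FITC and PI in HEPES binding buffer pH 7.4 (140 mM NaCl, 2.5 mM CaCl2), then analysed by flow cytometry. The annexin/PI double-negative fraction counted as viable, and EC50 derived from dose-response curves.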

[4] = Selectivity index, ratio of IC50 for rat L6 cells to IC50 for erythrocytic stage of Plasmodium falciparum NF54; assay type: toxicity; settings: read-out: Ratio IC50
Outline: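 Ratio of the L6 cell IC50 to the P. falciparum IC50. Each IC50 is the mean of two independent assays.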

CCRF-CEM [5] = assay: Growth inhibition of human CCRF-CEM cells by resazurin assay; assay type: functional, cell-based
Outline: (§3)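 CCRF-CEM cells and the P-glycoprotein-overexpressing multidrug-resistant subline CEM/ADR5000 treated over a range of concentrations, with doxorubicin as positive control and DMSO (under 1.0%) as negative control. Resazurin fluorescence read at ex 544/em 590 nm against untreated cells. IC50 taken from a calibration curve by linear regression. Mean ± SD of three independent experiments, six parallel measurements each.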

[6] = Resistance index, ratio of IC50 for human CEM/ADR5000 cells to IC50 for human CCRF-CEM cells; assay type: functional
Outline: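 Degree of resistance is the IC50 for CEM/ADR5000 divided by the IC50 for CCRF-CEM. Both come from resazurin viability dose-response curves over three independent experiments.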

PBMC = assay: Induction of apoptosis in human PBMC after 3 days by V-FITC/ propidium iodide staining-based flow cytometric analysis; assay type: cell-based; settings: 72 h; outline: as §2
CCRF-CEM [7] = assay: Growth inhibition of human CCRF-CEM cells at 10 uM by resazurin assay relative to control; assay type: functional; settings: read-out: GI
Outline: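 Drug-sensitive CCRF-CEM leukemia cells treated at a single concentration of 10 μM, with doxorubicin as reference and DMSO vehicle (under 1.0%) as negative control. Viability read by resazurin fluorescence (ex 544, em 590 nm) relative to untreated cells. Three independent experiments, six parallel measurements each.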

ADR5000 cell line = assay: Growth inhibition of human multi-drug resistant CEM/ADR5000 cells by resazurin assay; assay type: functional, cell-based; outline: as §3
[8] = Selectivity index, ratio of IC50 for rat L6 cells to IC50 for erythrocytic stage of chloroquine and pyrimethamine resistant Plasmodium falciparum K1; assay type: toxicity; settings: read-out: Ratio IC50
Outline: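 Selectivity index: IC50 toward rat skeletal myoblast L6 cells (in vitro cytotoxicity, previously published method) divided by IC50 against P. falciparum K1; each IC50 is the mean of two independent assays.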

Plasmodium falciparum [9] = assay: Antiprotozoal activity against erythrocytic stage of chloroquine and pyrimethamine resistant Plasmodium falciparum K1 after 48 hrs by [3H]- hypoxanthine incorporation assay; assay type: functional

Row | IC50 [1] [µM] | IC50 (Plasmodium falciparum [2]) [µM] | IC50 (Trypanosoma cruzi) [µM] | EC50 ([3]; Homo sapiens, INA-6, 72 h) [µM] | SMILES | IC50 (L6) [µM] | IC50 (Leishmania donovani) [µM] | selectivity ratio [4] | also measured
1 | 0.313 | 0.726 | 12.4 | 4.8 | COc1cc2c(c(OC)c1-c1c(C)cc(OC)c3c(OC)cccc13)[C@@H](C)N[C@@H](C)C2 | 30 | 25.4 | 41 | 
2 | 4.83 | 0.702 | 44.5 |  | COc1cccc2c(-c3ccc(O)c4c3C[C@@H](C)N[C@H]4C)c(C)cc(OC)c12 | 43.3 | 228 | 61.7 | 
3 | 8.08 | 0.228 | 26.3 | 2.6 | COc1ccc(-c2ccc3c(c2O)[C@@H](C)N[C@H](C)C3)c2cc(C)cc(OC)c12 | 4.02 | > 265 | 17.6 | IC50 (CCRF-CEM [5]): 1.86 µM; Ratio IC50 [6]: 2.9; EC50 (PBMC): 19 µM; inhibition of growth at 10 µM (CCRF-CEM [7]): < 50%; IC50 (ADR5000 cell line): 5.31 µM
4 |  |  |  | 1.5 | COc1cc(C)c(-c2ccc3c(c2O)[C@@H](C)N[C@H](C)C3)c2cccc(O)c12 |  |  |  | 
5 | 22.7 | 6.51 | 104 |  | COc1cc2c(c(O)c1-c1c(C)cc(OC)c3c(OC)cccc13)C(C)=N[C@H](C)C2 | 34.9 | 146 | 5.4 | 
6 | 13.7 | 0.107 | 55 | 32 | COc1ccc(-c2ccc3c(c2O)[C@@H](C)N(C)[C@H](C)C3)c2cc(C)cc(OC)c12 | 62.8 | 136 | 586 | 
7 |  |  |  |  | COc1cccc2c(-c3ccc4c(c3O)[C@@H](C)N[C@H](C)C4)c(C)cc(O)c12 (stereo in doubt; M-11) |  |  |  | EC50 (PBMC): 50 µM; EC50 ([3]; ina-6): 16 µM
8 |  |  |  |  | COc1cccc2c(-c3ccc4c(c3O)[C@@H](C)N[C@H](C)C4)c(C)cc(O)c12 (stereo in doubt; P-11) |  |  |  | EC50 ([3]; ina-6): 2.7 µM
9 |  |  | 2.32 |  | O=C(Cn1ccnc1[N+](=O)[O-])NCc1ccccc1 [BENZNIDAZOLE] |  |  |  | 
10 |  |  |  | 0.22 | COc1cccc2c(-c3ccc4c(c3O)[C@@H](C)N[C@H](C)C4)c(C)cc(OC)c12 [DIONCOPHYLLINE A] |  |  |  | IC50 (CCRF-CEM [5]): 0.243 µM; Ratio IC50 [6]: 2.1; inhibition of growth at 10 µM (CCRF-CEM [7]): < 50%; IC50 (ADR5000 cell line): 0.52 µM
11 |  |  |  | 7.5 | COc1cc(C)c(-c2ccc(O)c3c2C[C@@H](C)N[C@@H]3C)c2cccc(O)c12 [DIONCOPHYLLINE C] |  |  |  | EC50 (PBMC): 9 µM
12 |  |  |  |  | COc1cccc2c1C(=O)c1c(O)c3c(c(O)c1C2=O)C[C@@](O)(C(=O)CO)C[C@@H]3O[C@H]1C[C@H](N)[C@H](O)[C@H](C)O1 [DOXORUBICIN] |  |  |  | IC50 (CCRF-CEM [5]): 0.017 µM; Ratio IC50 [6]: 1769; IC50 (ADR5000 cell line): 30.1 µM
13 |  |  |  | 0.8 | COc1cccc2c(-c3ccc4c(c3O)[C@@H](C)N(C(C)=O)[C@H](C)C4)c(C)cc(OC)c12 [N-ACETYLDIONCOPHYLLINE A] |  |  |  | 

Row | SMILES | IC50 [1] [µM] | IC50 (Plasmodium falciparum [2]) [µM] | IC50 (Trypanosoma cruzi) [µM] | EC50 ([3]; Homo sapiens, INA-6, 72 h) [µM] | IC50 (L6) [µM] | IC50 (Leishmania donovani) [µM] | selectivity ratio [4] | also measured
14 | COc1ccc(-c2ccc(O)c3c2C[C@@H](C)N[C@H]3C)c2cc(C)cc(OC)c12 | 0.585 | 0.09 | 14.6 | 21 | 14.5 | 107 | 161 | selectivity ratio [8]: 323; EC50 (PBMC): 16 µM; IC50 (Plasmodium falciparum [9]): 0.045 µM
15 | N[C@@H](Cc1ccc(N(CCCl)CCCl)cc1)C(=O)O |  |  |  | 2 |  |  |  | 
